Each block holds one compound with its values, some of them ahead of it.
Columns and labels:
Liver microsomes = assay: Metabolic stability in human liver microsomes assessed as intrinsic clearance; type: ADME, Microsome
Procedure, shortened: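 Pooled human liver microsomes (0.2 mg protein/mL) with test compound at 0.1 or 1 μmol/L, 5 mmol/L NADPH, 100 mmol/L phosphate buffer pH 7.4, 6 mmol/L MgCl2 and 0.1 mmol/L EDTA. Cosolvent was DMSO (0.01 or 0.001 vol%) or methanol (1 vol%). Incubated at 37 °C for a fixed time, n = 1 or 2. Stopped with CH3CN containing internal standard and analysed by LC-MS or LC-MS/MS. Intrinsic clearance calculated from percent remaining.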

MOLM-13 [1] = assay: Antitumor activity against human MOLM13 cells xenografted in SCID mouse assessed as minimal tumor volume ratio at 50 mg/kg, po bid treated for 5 days measured after 7 days relative to control; type: functional
Procedure, shortened: (§1)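 SCID mice bearing subcutaneous MOLM-13 xenografts, 5 per group, dosed orally b.i.d. for 5 days. […] is the mean tumour volume ratio, treated to control. Regression is the mean tumour volume relative to the initial volume on day 0. Mortality and body weight were also recorded.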

Mus musculus [2] = assay: Toxicity to human MOLM13 cells xenografted SCID mouse assessed as mortality at 50 mg/kg, po bid after 5 days; type: organism-based, MOLM-13; set-up: dose 50 mg/kg, route oral; conditions: in vivo, 120 h
Procedure, shortened: (§2)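 MOLM-13 cells implanted subcutaneously in SCID mice. Compound given orally twice daily for 5 days at 50, 100 or 200 mg/kg, alongside an untreated control group. Mortality was scored per dose group, together with tumor volume as treated/control ratio and relative to day-0 volume.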

MOLM-13 [3] = assay: Antiproliferative activity against human MOLM13 cells after 72 hrs by WST-1 assay; type: functional; conditions: MOLM-13, 72 h
Procedure, shortened: (§3)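 Cells kept in RPMI1640 with 10% heat-inactivated FBS, 1% penicillin and 1% streptomycin, seeded in 96-well plates and exposed to test compounds for 72 h. Viability read with WST-1 reagent. GI50 is the mean ± SEM of three experiments.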

[4] = target: T1, Receptor-type tyrosine-protein kinase FLT3 (Homo sapiens, UniProt P36888); assay: Inhibition of GST-tagged FLT3 by ELISA
T1 sequence (P36888 whole entry): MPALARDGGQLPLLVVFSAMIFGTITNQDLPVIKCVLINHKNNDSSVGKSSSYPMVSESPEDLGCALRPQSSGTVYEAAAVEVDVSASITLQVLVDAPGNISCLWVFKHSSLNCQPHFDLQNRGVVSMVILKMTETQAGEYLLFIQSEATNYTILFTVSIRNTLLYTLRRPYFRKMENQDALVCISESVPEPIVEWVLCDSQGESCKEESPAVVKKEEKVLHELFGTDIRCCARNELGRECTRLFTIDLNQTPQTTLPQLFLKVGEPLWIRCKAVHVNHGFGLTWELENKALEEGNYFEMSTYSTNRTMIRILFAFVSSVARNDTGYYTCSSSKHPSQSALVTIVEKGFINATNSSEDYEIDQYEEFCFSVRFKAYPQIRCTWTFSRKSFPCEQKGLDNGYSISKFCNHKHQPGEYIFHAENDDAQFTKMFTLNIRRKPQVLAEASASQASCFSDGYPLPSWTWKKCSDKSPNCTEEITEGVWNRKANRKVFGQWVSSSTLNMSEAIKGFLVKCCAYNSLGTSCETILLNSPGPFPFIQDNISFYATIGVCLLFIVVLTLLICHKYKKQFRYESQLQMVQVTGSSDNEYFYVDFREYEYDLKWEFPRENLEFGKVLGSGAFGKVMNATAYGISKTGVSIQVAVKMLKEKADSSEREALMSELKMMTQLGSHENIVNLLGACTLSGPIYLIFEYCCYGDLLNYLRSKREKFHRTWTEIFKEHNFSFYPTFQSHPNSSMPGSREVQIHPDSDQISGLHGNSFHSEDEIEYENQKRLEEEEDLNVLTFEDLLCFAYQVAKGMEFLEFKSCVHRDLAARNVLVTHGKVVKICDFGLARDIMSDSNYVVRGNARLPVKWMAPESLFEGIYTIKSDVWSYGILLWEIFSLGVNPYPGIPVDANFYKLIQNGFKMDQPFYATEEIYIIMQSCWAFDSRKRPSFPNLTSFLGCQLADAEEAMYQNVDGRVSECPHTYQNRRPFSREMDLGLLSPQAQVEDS

[5] = Antiproliferative activity against human HMC1 cells expressing FLT3-delta599 mutant after 72 hrs by WST-1 assay; type: functional; conditions: HMC1, 72 h; procedure, shortened: as §3
[6] = Antiproliferative activity against human HMC1 cells expressing FLT-D835Y mutant after 72 hrs by WST-1 assay; type: functional; conditions: HMC1, 72 h; procedure, shortened: as §3
[7] = Antiproliferative activity against human ML1 cells after 72 hrs by WST-1 assay; type: functional; conditions: ML1, 72 h; procedure, shortened: as §3
Mus musculus [8] = assay: Toxicity to human MOLM13 cells xenografted SCID mouse assessed as body weight loss at 200 mg/kg, po bid after 5 days; type: organism-based, MOLM-13; set-up: dose 200 mg/kg, route oral; conditions: in vivo, 120 h; procedure, shortened: as §1
MOLM-13 [9] = assay: Antitumor activity against human MOLM13 cells xenografted in SCID mouse assessed as minimal tumor volume ratio at 100 mg/kg, po bid treated for 5 days measured after 7 days relative to control; type: functional; procedure, shortened: as §1
[10] = Metabolic stability in human liver microsomes
Mus musculus [11] = assay: Toxicity to human MOLM13 cells xenografted SCID mouse assessed as mortality at 100 mg/kg, po bid after 5 days; type: organism-based, MOLM-13; set-up: dose 100 mg/kg, route oral; conditions: in vivo, 120 h; procedure, shortened: as §2
MOLM-13 [12] = assay: Antitumor activity against human MOLM13 cells xenografted in SCID mouse assessed as minimal regressive tumor volume ratio at 50 mg/kg, po bid treated for 5 days measured after 7 days relative to control; type: functional; procedure, shortened: as §1
MOLM-13 [13] = assay: Antitumor activity against human MOLM13 cells xenografted in po dosed SCID mouse assessed as regression tumor volume ratio administered bid for 5 days; type: functional, organism-based; procedure, shortened: as §1
MOLM-13 [14] = assay: Antitumor activity against human MOLM13 cells xenografted in po dosed SCID mouse assessed as tumor volume ratio administered bid for 5 days; type: functional, organism-based; procedure, shortened: as §1
MOLM-13 [15] = assay: Antitumor activity against human MOLM13 cells xenografted in SCID mouse assessed as minimal regressive tumor volume ratio at 100 mg/kg, po bid treated for 5 days measured after 7 days relative to control; type: functional; procedure, shortened: as §1

clearance (Liver microsomes): 11.7 mL/min/kg | GI50 (MOLM-13 [3]): 308 nM
Structure (SMILES): CCCOc1nc(NCCc2ccncc2)ncc1-c1nnc(CN2CCN(C)CC2)o1

clearance (Liver microsomes): 1.67 mL/min/kg | GI50 (MOLM-13 [3]): 262 nM
Structure (SMILES): CNc1nc(NCCc2ccncc2)ncc1-c1nnc(CN2CCN(C)CC2)o1

IC50 [4]: 106 nM | clearance (Liver microsomes): 183 mL/min/kg | GI50 (MOLM-13 [3]): 23 nM
Structure (SMILES): Cc1ccc(Nc2nc(NCCc3ccncc3)ncc2-c2nnc(C3CC3)o2)cc1

clearance (Liver microsomes): 167 mL/min/kg | GI50 (MOLM-13 [3]): 43 nM
Structure (SMILES): CCCNc1nc(NCCc2ccncc2)ncc1-c1nnc(CN2CCOCC2)o1

IC50 [4]: 47 nM | clearance (Liver microsomes): 317 mL/min/kg | GI50 (MOLM-13 [3]): 40 nM
Structure (SMILES): c1ccc(Nc2nc(NCCc3ccncc3)ncc2-c2nnc(C3CC3)o2)cc1

IC50 [4]: 63 nM | clearance (Liver microsomes): 20 mL/min/kg | GI50 (MOLM-13 [3]): 123 nM
Structure (SMILES): OCCNc1nc(NCCc2ccncc2)ncc1-c1nnc(C2CC2)o1

clearance (Liver microsomes): 86.7 mL/min/kg | GI50 (MOLM-13 [3]): 52 nM
Structure (SMILES): CN1CCN(Cc2nnc(-c3cnc(NCCc4ccncc4)nc3NCC3CC3)o2)CC1

IC50 [4]: 373 nM
Structure (SMILES): CCCNc1nc(NCCc2cccs2)ncc1-c1nnc(C)o1

More lines, now with the values behind:

Structure (SMILES): CCCNc1nc(NCCc2ccncc2)ncc1-c1nnc(CN(C)C)o1
clearance (Liver microsomes): 183 mL/min/kg | T/C (MOLM-13 [1]): 0.45 | Activity (Mus musculus [2]): Non-toxic | GI50 (MOLM-13 [3]): 73 nM

Structure (SMILES): Oc1ccc(Nc2nc(NCCc3ccncc3)ncc2-c2nnc(C3CC3)o2)cc1
IC50 [4]: 4.8 nM | GI50 (MOLM-13 [3]): 3.2 nM

Structure (SMILES): CCNc1nc(NCCc2ccncc2)ncc1-c1nnc(CN2CCN(C)CC2)o1
GI50 [5]: 114 nM | clearance (Liver microsomes): 45 mL/min/kg | GI50 [6]: 63 nM | GI50 [7]: > 10000 nM | T/C (MOLM-13 [1]): 0.24 | Activity (Mus musculus [8]): Non-toxic | Activity (Mus musculus [2]): Non-toxic | GI50 (MOLM-13 [3]): 102 nM

Structure (SMILES): Oc1cccc(Nc2nc(NCCc3ccncc3)ncc2-c2nnc(C3CC3)o2)c1
IC50 [4]: 34 nM | clearance (Liver microsomes): 267 mL/min/kg | GI50 (MOLM-13 [3]): 10 nM

Structure (SMILES): [O-][n+]1ccc(CCNc2ncc(-c3nnc(C4CC4)o3)c(Nc3ccccc3)n2)cc1
clearance (Liver microsomes): 3.33 mL/min/kg | GI50 (MOLM-13 [3]): 3610 nM

Structure (SMILES): CCCNc1nc(NCCc2ccncc2)ncc1-c1nnc(C2CC2)o1
GI50 [5]: 36 nM | IC50 [4]: 4.9 nM | clearance (Liver microsomes): 217 mL/min/kg | GI50 [6]: 52 nM | T/C (MOLM-13 [9]): 0.34 | GI50 [7]: 4320 nM | Activity [10]: Unstable | T/C (MOLM-13 [1]): 0.47 | Activity (Mus musculus [8]): Non-toxic | Activity (Mus musculus [2]): Non-toxic | GI50 (MOLM-13 [3]): 36 nM

Structure (SMILES): CCNc1nc(NCCc2ccncc2)ncc1-c1nnc(CN2C[C@@H](C)N[C@@H](C)C2)o1
GI50 [5]: 74 nM | clearance (Liver microsomes): 13.3 mL/min/kg | GI50 [6]: 48 nM | T/C (MOLM-13 [9]): 0.014 | Activity (Mus musculus [11]): Non-toxic | Ratio (MOLM-13 [12]): 1.39 | Activity (MOLM-13 [13]): Dose-dependent effect | GI50 [7]: > 10000 nM | Activity (MOLM-13 [14]): Dose-dependent effect | Ratio (MOLM-13 [15]): 0.12 | T/C (MOLM-13 [1]): 0.2 | Activity (Mus musculus [8]): Non-toxic | Activity (Mus musculus [2]): Non-toxic | GI50 (MOLM-13 [3]): 94 nM

Structure (SMILES): COc1cc(CCNc2ncc(-c3nnc(C4CC4)o3)c(Nc3ccccc3)n2)ccn1
GI50 (MOLM-13 [3]): 999 nM

Structure (SMILES): c1ccc(Nc2nc(NCCc3ccncn3)ncc2-c2nnc(C3CC3)o2)cc1
clearance (Liver microsomes): 73.3 mL/min/kg | GI50 (MOLM-13 [3]): 775 nM

Structure (SMILES): Oc1cc(CCNc2ncc(-c3nnc(C4CC4)o3)c(Nc3ccccc3)n2)ccn1
clearance (Liver microsomes): 41.7 mL/min/kg | GI50 (MOLM-13 [3]): 113 nM

Structure (SMILES): N#Cc1cc(CCNc2ncc(-c3nnc(C4CC4)o3)c(Nc3ccccc3)n2)ccn1
GI50 (MOLM-13 [3]): 10000 nM

Reference: ChEMBL document CHEMBL1152250, “Novel and orally active 5-(1,3,4-oxadiazol-2-yl)pyrimidine derivatives as selective FLT3 inhibitors” (Bioorg Med Chem Lett, 2008)
